From ChEMBL document CHEMBL4689842, “EUbOPEN Chemogenomics Library wave 1” (2021)

Experiments:
Assay type in all cases: toxicity, cell-based
U2OS [1] = assay: Multiplex assay against U2OS; details: human
In short: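 Hoechst33342, BioTracker Green Microtubule Cytoskeleton Dye, MitoTracker Red and Annexin V Alexa Fluor 680 were added to live cells at seeding, and imaging on a CQ1 microscope at 37°C and 5% CO2 followed compound addition. Gating by CellPathfinder machine learning separated cells into Hoechst high-intensity objects or normal cells, then normal cells into healthy, pyknosed or fragmented nuclei, then pyknosed cells into mitotic or apoptotic. Per cents of healthy-nucleus cells are reported for the tubulin, mitochondrial-mass and membrane-permeability phenotypes.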

HEK-293T = assay: Incucyte cell viability with HEK293T; details: human, 10 µM, compound concentration 10 uM; note: filed as whole numbers so only -1 and 0 and 1 occur
U2OS [2] = assay: Incucyte cell viability with U2OS; details: human, 10 µM, compound concentration 10 uM; note: filed as whole numbers so only -1 and 0 and 1 occur
[3] = 12 h, 1 µM, compound concentration 1 uM, replicate 1
[4] = 12 h, 1 µM, compound concentration 1 uM, replicate 2
[5] = 12 h, 10 µM, compound concentration 10 uM, replicate 1
[6] = 12 h, 10 µM, compound concentration 10 uM, replicate 2
[7] = 24 h, 1 µM, compound concentration 1 uM, replicate 1
[8] = 24 h, 1 µM, compound concentration 1 uM, replicate 2
[9] = 24 h, 10 µM, compound concentration 10 uM, replicate 1
[10] = 24 h, 10 µM, compound concentration 10 uM, replicate 2
[11] = 48 h, 1 µM, compound concentration 1 uM, replicate 1
[12] = 48 h, 1 µM, compound concentration 1 uM, replicate 2
[13] = 48 h, 10 µM, compound concentration 10 uM, replicate 1
[14] = 48 h, 10 µM, compound concentration 10 uM, replicate 2
[15] = 12 h, replicate number 1, timepoint 12 hours
[16] = 18 h, replicate number 1, timepoint 18 hours
[17] = 24 h, replicate number 1, timepoint 24 hours

For `CCn1c(-c2nonc2N)nc2cnc(Oc3cccc(NC(=O)c4ccc(OCCN5CCOCC5)cc4)c3)cc21` [GSK-269962A], the “Population Apoptotic (%)” value (U2OS [1]; [3]) was 43%, the “Population Fragmented Nuclei (%)” value (U2OS [1]; [3]) was 14% and the “Population Healthy Nuclei (%)” value (U2OS [1]; [3]) was 64%. For the same compound, the “Population Hoechst High Intensity Objects (%)” value (U2OS [1]; [3]) was 12%, the “Population Membrane Permeable-Phenotype (%)” value (U2OS [1]; [3]) was 13% and the “Population Mitochondria Different-Phenotype (%)” value (U2OS [1]; [3]) was 17%. For the same compound, the “Population Mitotic Cells (%)” value (U2OS [1]; [3]) was 56%, the “Population Normal (%)” value (U2OS [1]; [3]) was 87% and the “Population Pyknosed Nuclei (%)” value (U2OS [1]; [3]) was 21%. For the same compound, the “Population Tubulin-Different-Phenotype (%)” value (U2OS [1]; [3]) was 13%, the “Total Cell Count” value (U2OS [1]; [3]) was 156 and the “Population Apoptotic (%)” value (U2OS [1]; [4]) was 20%. For the same compound, the “Population Fragmented Nuclei (%)” value (U2OS [1]; [4]) was 20%, the “Population Healthy Nuclei (%)” value (U2OS [1]; [4]) was 72% and the “Population Hoechst High Intensity Objects (%)” value (U2OS [1]; [4]) was 2%. The “Population Membrane Permeable-Phenotype (%)” value (U2OS [1]; [4]) was 14%, the “Population Mitochondria Different-Phenotype (%)” value (U2OS [1]; [4]) was 16% and the “Population Mitotic Cells (%)” value (U2OS [1]; [4]) was 80%. The “Population Normal (%)” value (U2OS [1]; [4]) was 97%, the “Population Pyknosed Nuclei (%)” value (U2OS [1]; [4]) was 7% and the “Population Tubulin-Different-Phenotype (%)” value (U2OS [1]; [4]) was 14%. For the same compound, the “Total Cell Count” value (U2OS [1]; [4]) was 45, the “Population Apoptotic (%)” value (U2OS [1]; [5]) was 50% and the “Population Fragmented Nuclei (%)” value (U2OS [1]; [5]) was 15%. The “Population Healthy Nuclei (%)” value (U2OS [1]; [5]) was 53%, the “Population Hoechst High Intensity Objects (%)” value (U2OS [1]; [5]) was 10% and the “Population Membrane Permeable-Phenotype (%)” value (U2OS [1]; [5]) was 36%. For the same compound, the “Population Mitochondria Different-Phenotype (%)” value (U2OS [1]; [5]) was 94%, the “Population Mitotic Cells (%)” value (U2OS [1]; [5]) was 49% and the “Population Normal (%)” value (U2OS [1]; [5]) was 90%. For the same compound, the “Population Pyknosed Nuclei (%)” value (U2OS [1]; [5]) was 30%, the “Total Cell Count” value (U2OS [1]; [5]) was 121 and the “Population Apoptotic (%)” value (U2OS [1]; [6]) was 31%. The “Population Fragmented Nuclei (%)” value (U2OS [1]; [6]) was 20%, the “Population Healthy Nuclei (%)” value (U2OS [1]; [6]) was 57% and the “Population Hoechst High Intensity Objects (%)” value (U2OS [1]; [6]) was 7%. For the same compound, the “Population Membrane Permeable-Phenotype (%)” value (U2OS [1]; [6]) was 45%, the “Population Mitochondria Different-Phenotype (%)” value (U2OS [1]; [6]) was 97% and the “Population Mitotic Cells (%)” value (U2OS [1]; [6]) was 68%. The “Population Normal (%)” value (U2OS [1]; [6]) was 92%, the “Population Pyknosed Nuclei (%)” value (U2OS [1]; [6]) was 22% and the “Population Tubulin-Different-Phenotype (%)” value (U2OS [1]; [6]) was 100%. The “Total Cell Count” value (U2OS [1]; [6]) was 71, the “Population Apoptotic (%)” value (U2OS [1]; [7]) was 43% and the “Population Fragmented Nuclei (%)” value (U2OS [1]; [7]) was 10%. The “Population Healthy Nuclei (%)” value (U2OS [1]; [7]) was 71%, the “Population Hoechst High Intensity Objects (%)” value (U2OS [1]; [7]) was 7% and the “Population Membrane Permeable-Phenotype (%)” value (U2OS [1]; [7]) was 6%. The “Population Mitochondria Different-Phenotype (%)” value (U2OS [1]; [7]) was 18%, the “Population Mitotic Cells (%)” value (U2OS [1]; [7]) was 56% and the “Population Normal (%)” value (U2OS [1]; [7]) was 92%. The “Population Pyknosed Nuclei (%)” value (U2OS [1]; [7]) was 17%, the “Population Tubulin-Different-Phenotype (%)” value (U2OS [1]; [7]) was 8% and the “Total Cell Count” value (U2OS [1]; [7]) was 174. For the same compound, the “Population Apoptotic (%)” value (U2OS [1]; [8]) was 75%, the “Population Fragmented Nuclei (%)” value (U2OS [1]; [8]) was 11% and the “Population Healthy Nuclei (%)” value (U2OS [1]; [8]) was 77%. The “Population Hoechst High Intensity Objects (%)” value (U2OS [1]; [8]) was 2%, the “Population Membrane Permeable-Phenotype (%)” value (U2OS [1]; [8]) was 1% and the “Population Mitochondria Different-Phenotype (%)” value (U2OS [1]; [8]) was 10%. For the same compound, the “Population Mitotic Cells (%)” value (U2OS [1]; [8]) was 25%, the “Population Normal (%)” value (U2OS [1]; [8]) was 97% and the “Population Pyknosed Nuclei (%)” value (U2OS [1]; [8]) was 11%. For the same compound, the “Population Tubulin-Different-Phenotype (%)” value (U2OS [1]; [8]) was 14%, the “Total Cell Count” value (U2OS [1]; [8]) was 59 and the “Population Apoptotic (%)” value (U2OS [1]; [9]) was 70%. The “Population Fragmented Nuclei (%)” value (U2OS [1]; [9]) was 13%, the “Population Healthy Nuclei (%)” value (U2OS [1]; [9]) was 55% and the “Population Hoechst High Intensity Objects (%)” value (U2OS [1]; [9]) was 9%. For the same compound, the “Population Membrane Permeable-Phenotype (%)” value (U2OS [1]; [9]) was 52%, the “Population Mitochondria Different-Phenotype (%)” value (U2OS [1]; [9]) was 98% and the “Population Mitotic Cells (%)” value (U2OS [1]; [9]) was 29%. For the same compound, the “Population Normal (%)” value (U2OS [1]; [9]) was 90%, the “Population Pyknosed Nuclei (%)” value (U2OS [1]; [9]) was 30% and the “Total Cell Count” value (U2OS [1]; [9]) was 138. For the same compound, the “Population Apoptotic (%)” value (U2OS [1]; [10]) was 53%, the “Population Fragmented Nuclei (%)” value (U2OS [1]; [10]) was 30% and the “Population Healthy Nuclei (%)” value (U2OS [1]; [10]) was 52%. The “Population Hoechst High Intensity Objects (%)” value (U2OS [1]; [10]) was 5%, the “Population Membrane Permeable-Phenotype (%)” value (U2OS [1]; [10]) was 67% and the “Population Mitochondria Different-Phenotype (%)” value (U2OS [1]; [10]) was 97%. The “Population Mitotic Cells (%)” value (U2OS [1]; [10]) was 46%, the “Population Normal (%)” value (U2OS [1]; [10]) was 94% and the “Population Pyknosed Nuclei (%)” value (U2OS [1]; [10]) was 17%. For the same compound, the “Population Tubulin-Different-Phenotype (%)” value (U2OS [1]; [10]) was 100%, the “Total Cell Count” value (U2OS [1]; [10]) was 73 and the “Population Apoptotic (%)” value (U2OS [1]; [11]) was 48%. The “Population Fragmented Nuclei (%)” value (U2OS [1]; [11]) was 14%, the “Population Healthy Nuclei (%)” value (U2OS [1]; [11]) was 70% and the “Population Hoechst High Intensity Objects (%)” value (U2OS [1]; [11]) was 4%. For the same compound, the “Population Membrane Permeable-Phenotype (%)” value (U2OS [1]; [11]) was 7%, the “Population Mitochondria Different-Phenotype (%)” value (U2OS [1]; [11]) was 22% and the “Population Mitotic Cells (%)” value (U2OS [1]; [11]) was 52%. For the same compound, the “Population Normal (%)” value (U2OS [1]; [11]) was 95%, the “Population Pyknosed Nuclei (%)” value (U2OS [1]; [11]) was 15% and the “Population Tubulin-Different-Phenotype (%)” value (U2OS [1]; [11]) was 7%. For the same compound, the “Total Cell Count” value (U2OS [1]; [11]) was 230, the “Population Apoptotic (%)” value (U2OS [1]; [12]) was 33% and the “Population Fragmented Nuclei (%)” value (U2OS [1]; [12]) was 10%. For the same compound, the “Population Healthy Nuclei (%)” value (U2OS [1]; [12]) was 81%, the “Population Hoechst High Intensity Objects (%)” value (U2OS [1]; [12]) was 7% and the “Population Membrane Permeable-Phenotype (%)” value (U2OS [1]; [12]) was 8%. For the same compound, the “Population Mitochondria Different-Phenotype (%)” value (U2OS [1]; [12]) was 11%, the “Population Mitotic Cells (%)” value (U2OS [1]; [12]) was 66% and the “Population Normal (%)” value (U2OS [1]; [12]) was 92%. For the same compound, the “Population Pyknosed Nuclei (%)” value (U2OS [1]; [12]) was 9%, the “Population Tubulin-Different-Phenotype (%)” value (U2OS [1]; [12]) was 17% and the “Total Cell Count” value (U2OS [1]; [12]) was 82. For the same compound, the “Population Apoptotic (%)” value (U2OS [1]; [13]) was 64%, the “Population Fragmented Nuclei (%)” value (U2OS [1]; [13]) was 21% and the “Population Healthy Nuclei (%)” value (U2OS [1]; [13]) was 43%. The “Population Hoechst High Intensity Objects (%)” value (U2OS [1]; [13]) was 6%, the “Population Membrane Permeable-Phenotype (%)” value (U2OS [1]; [13]) was 71% and the “Population Mitochondria Different-Phenotype (%)” value (U2OS [1]; [13]) was 100%. For the same compound, the “Population Mitotic Cells (%)” value (U2OS [1]; [13]) was 35%, the “Population Normal (%)” value (U2OS [1]; [13]) was 93% and the “Population Pyknosed Nuclei (%)” value (U2OS [1]; [13]) was 34%. The “Population Tubulin-Different-Phenotype (%)” value (U2OS [1]; [13]) was 100%, the “Total Cell Count” value (U2OS [1]; [13]) was 169 and the “Population Apoptotic (%)” value (U2OS [1]; [14]) was 57%. The “Population Fragmented Nuclei (%)” value (U2OS [1]; [14]) was 13%, the “Population Healthy Nuclei (%)” value (U2OS [1]; [14]) was 59% and the “Population Hoechst High Intensity Objects (%)” value (U2OS [1]; [14]) was 10%. For the same compound, the “Population Membrane Permeable-Phenotype (%)” value (U2OS [1]; [14]) was 87%, the “Population Mitochondria Different-Phenotype (%)” value (U2OS [1]; [14]) was 97% and the “Population Mitotic Cells (%)” value (U2OS [1]; [14]) was 42%. For the same compound, the “Population Normal (%)” value (U2OS [1]; [14]) was 89%, the “Population Pyknosed Nuclei (%)” value (U2OS [1]; [14]) was 27% and the “Total Cell Count” value (U2OS [1]; [14]) was 108. The “Growth Rate” value (HEK-293T; 0 h, replicate number 1, timepoint 0 hours) was 1, the “Growth Rate” value (HEK-293T; 0 h, replicate number 2, timepoint 0 hours) was 0 and the “Growth Rate” value (HEK-293T; 6 h, replicate number 1, timepoint 6 hours) was 0. The “Growth Rate” value (HEK-293T; [15]) was 0, the “Growth Rate” value (HEK-293T; [16]) was 0 and the “Growth Rate” value (HEK-293T; [17]) was 0. The “Growth Rate” value (U2OS [2]; [15]) was 1, the “Growth Rate” value (U2OS [2]; [16]) was 1 and the “Growth Rate” value (U2OS [2]; [17]) was 1.
